For 43 compounds, IC50 and Activity results are on record in ChEMBL document CHEMBL1136847, “Syntheses and potential anti-prostate cancer activities of ionone-based chalcones” (Bioorg Med Chem Lett, 2009).

What is called pIC50 is −log10 of the IC50, conventionally taken in molar units.

The subject of one test is LNCaP. Kind of test: Cytotoxicity against androgen-dependent human LNCAP cells with T877A AR mutant after 72 hrs by MTT assay. The format is functional, cell-based. A digest of the protocol: (§1)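 Cells seeded at 6000–7000 per well in RPMI 1640 with 10% FBS, penicillin and streptomycin, left overnight, then exposed to a range of concentrations from DMSO stock (final DMSO 0.5%) for 72 h. MTT added for a further 2 h and formazan from viable cells read. IC50 taken from survival curves, 50% inhibition relative to 0.5% DMSO control; top concentration 150 µM.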
A general note: Tetrazolium dyes change colour on reduction, which living cells bring about.

A further test has as its system PC-3. The test is described as follows: Cytotoxicity against androgen-independent human PC3 cells after 72 hrs by MTT assay. It is filed as functional, cell-based. The following applies: for pIC50: PC-3, 72 h. A digest of the protocol: as §1
The next test concerns CWR22R. The test is described as follows: Cytotoxicity against human 22Rv1 cells with H874Y AR mutant after 72 hrs by MTT assay. The format is functional, cell-based. The following applies: 22Rv1, 72 h. A digest of the protocol: as §1
The nature of test [1]: Cytotoxicity against androgen-independent human C4-2B cells with T877A mutant after 72 hrs by MTT assay. The following applies: LNCaP C4-2B. The format is functional, cell-based. A digest of the protocol:
as §1

Test [2] in a line: Cytotoxicity against androgen-dependent human MDA PCa 2b cells with T877A/L701H AR mutant after 72 hrs by MTT assay. The format is functional, cell-based. The procedure, abridged: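 Seeded at 6000–7000 cells per well in BRFF-HPC1 medium with 20% FBS, incubated overnight, then treated with serial concentrations diluted from DMSO stock (final DMSO 0.5%) for 72 h. Viability by MTT, 2 h with reagent, formazan measured. IC50 from survival curves as 50% inhibition versus 0.5% DMSO vehicle; maximum concentration tested 150 µM.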

Test [3] can be described thus: Cytotoxicity against human RWPE1 cells after 72 hrs by MTT assay. It is filed as cell-based. The following applies: RWPE-1, 72 h. The procedure, abridged:
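Non-tumorigenic prostate epithelial line plated at 6000–7000 cells per well in keratinocyte serum-free medium with 0.05 mg/mL bovine pituitary extract and 5 ng/mL EGF; overnight attachment, then compounds at various concentrations in 0.5% final DMSO for 72 h. MTT 2 h, formazan read; IC50 from survival curves versus DMSO control.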

Molecules are shown by their SMILES. pIC50: −log10 of the molar value. Calls of active or inactive are those of the source. No cut-off for these calls is given here. A value given as a limit tells only on which side of the number the result lay.

Take `CC1=C(/C=C/C(=O)/C=C/c2ccc(C(F)(F)F)cc2)C(C)(C)CCC1`: the negative logarithm of the IC50 (pIC50) in the test with LNCaP was 5.04; in the test on PC-3, 4.92.
For `CC1=C(/C=C/C(=O)/C=C/c2cc(C(F)(F)F)cc(C(F)(F)F)c2)C(C)(C)CCC1` the same measures were 5.06 and 5.14.
As to `CC1=C(/C=C/C(=O)/C=C/c2ccc(F)cc2)C(C)(C)CCC1`, the pIC50 is 5.14 in the test on LNCaP and 4.59 in the test on PC-3.
The like results for `CC1=C(/C=C/C(=O)/C=C/c2ccccc2F)C(C)(C)CCC1` were, in that order, 4.97 and 4.66.
As for `CC1=C(/C=C/C(=O)/C=C/c2cccc(F)c2)C(C)(C)CCC1O` (centres undefined), the negative logarithm of the IC50 (pIC50) was 5.25 in the test on CWR22R, 5.36 in the test on LNCaP and 4.80 in the test with PC-3.
As for `CC1=CCCC(C)(C)C1/C=C/C(=O)/C=C/c1ccc(C(F)(F)F)cc1` (centres undefined), the pIC50 was 5.28 in test [1]; 5.48 with CWR22R; 5.33 in the test on LNCaP; 5.10 with PC-3; 5.15 in test [2].
Regarding `CC1=CCCC(C)(C)C1/C=C/C(=O)/C=C/c1cccc(C)c1` (centres undefined), the negative-log IC50 (pIC50) in test [1] was 5.21; in the test on CWR22R it was 4.82; in the test with LNCaP it was 4.91; in the test with PC-3 it was 5.23.
For `CC1=C(/C=C/C(=O)/C=C/c2ccc(F)cc2)C(C)(C)CCC1O` (centres undefined), the negative-log IC50 (pIC50) is 5.40 in test [1], 5.12 with CWR22R, 5.41 in the test on LNCaP and 5.21 in the test with PC-3.
With `CC1=CCCC(C)(C)C1/C=C/C(=O)/C=C/c1cccc([N+](=O)[O-])c1` (centres undefined), the pIC50 in test [1] was 5.40; in the test with CWR22R, 5.33; with LNCaP, 5.48; in the test with PC-3 it was 5.54; in test [2], 5.23.
`CC1=CCCC(C)(C)C1/C=C/C(=O)/C=C/c1ccccc1C(F)(F)F` (centres undefined): the pIC50 in test [1] is 4.93; in the test on CWR22R, 4.74; in the test on LNCaP, 4.65; in the test on PC-3, 4.72.
Take `CC1=C(/C=C/C(=O)/C=C/c2ccccc2F)C(C)(C)CCC1O` (centres undefined): the results for the pIC50 in the test on CWR22R, in the test on LNCaP and in the test with PC-3 were 5.48, 5.54 and 4.98, respectively.
Consider `CC1=CCCC(C)(C)C1/C=C/C(=O)/C=C/c1cc(C(F)(F)F)ccc1F` (centres undefined), for which the negative logarithm of the IC50 (pIC50) was 5.33 in test [1]; 5.46 in the test with CWR22R; 5.77 in the test with LNCaP; 5.51 with PC-3; 5.52 in test [2].
On to `CC1=C(/C=C/C(=O)/C=C/c2cccc(C)c2)C(C)(C)CCC1`, for which the pIC50 is 4.75 in the test with LNCaP and 4.46 in the test on PC-3.
For `CC1=C(/C=C/C(=O)/C=C/c2ccc(C(F)(F)F)cc2)C(C)(C)CCC1O` (centres undefined), the negative-log IC50 (pIC50) in the test on CWR22R was 5.49; with LNCaP it was 5.52; with PC-3, 4.99; in test [2], 5.03.
With `CC(=O)/C=C/C1C(C)=CCCC1(C)C` (stereo not drawn) [ALPHA-IONONE], in the test on LNCaP, the pIC50 was 3.82. Moreover, the outcome with PC-3 was inactive.
Consider `COc1cccc(/C=C/C(=O)/C=C/C2=C(C)C(O)CCC2(C)C)c1` (centres undefined), for which the pIC50 with LNCaP is 5.31; in the test with PC-3, 5.19.
Regarding `CC1=C(/C=C/C(=O)/C=C/c2cc(F)cc(C(F)(F)F)c2)C(C)(C)CCC1O` (centres undefined), the pIC50 in the test with CWR22R is 5.62; in the test with LNCaP, 5.96; in the test on PC-3, 5.52.
Take `CCOC(OCC)c1cccc(/C=C/C(=O)/C=C/C2=C(C)C(O)CCC2(C)C)c1` (centres undefined): the negative logarithm of the IC50 (pIC50) was 5.74 in the test with LNCaP and 5.33 in the test on PC-3.
For `CC1=C(/C=C/C(=O)/C=C/c2cc(C(F)(F)F)ccc2F)C(C)(C)CCC1O` (centres undefined), the negative-log IC50 (pIC50) in the test on CWR22R was 5.70; in the test with LNCaP it was 5.77; with PC-3, 5.44.
Consider `CC1=C(/C=C/C(=O)/C=C/c2ccc(-c3ccccc3)cc2)C(C)(C)CCC1`, for which the negative logarithm of the IC50 (pIC50) in the test with LNCaP was 4.83; with PC-3, 4.32.
Turning to `CC1=C(/C=C/C(=O)/C=C/c2cc([N+](=O)[O-])ccc2Cl)C(C)(C)CCC1`, the results for the pIC50 with LNCaP and with PC-3 were 5.38 and 4.72, respectively.
For `CC1=C(/C=C/C(=O)/C=C/c2cccc(C)c2)C(C)(C)CCC1O` (centres undefined), the pIC50 with CWR22R was 5.36; in the test with LNCaP, 5.39; with PC-3, 5.21; in test [2], 4.72.
`CC1=C(/C=C/C(=O)/C=C/c2cccc(F)c2)C(C)(C)CCC1`: the negative-log IC50 (pIC50) in the test with LNCaP was 4.89; in the test on PC-3 it was 4.73.
Consider `CC1=C(/C=C/C(=O)/C=C/c2cccc([N+](=O)[O-])c2)C(C)(C)CCC1O` (centres undefined), for which the negative logarithm of the IC50 (pIC50) with CWR22R was 5.72; in the test with LNCaP, 5.70; with PC-3 it was 5.24; in test [2], 5.22; in test [3] it was 5.72.
Turning to `CC1=C(/C=C/C(=O)/C=C/c2ccc(F)c(C(F)(F)F)c2)C(C)(C)CCC1O` (centres undefined), the pIC50 is 5.14 in test [1]; 5.49 in the test on CWR22R; 5.66 in the test on LNCaP; 5.14 in the test on PC-3; 5.00 in test [2].
Turning to `CC1=C(/C=C/C(=O)/C=C/c2ccc([N+](=O)[O-])cc2)C(C)(C)CCC1O` (centres undefined), the negative-log IC50 (pIC50) is 5.39 in the test on CWR22R, 5.38 in the test on LNCaP and 4.82 with PC-3.
On to `CC1=C(/C=C/C(=O)/C=C/c2cccc(C(F)(F)F)c2F)C(C)(C)CCC1O` (centres undefined), for which the negative-log IC50 (pIC50) with LNCaP was 5.96; in the test with PC-3, 5.68.
On to `CC1=C(/C=C/C(=O)/C=C/c2ccc(C(F)(F)F)cc2F)C(C)(C)CCC1O` (centres undefined), for which the pIC50 is 5.42 with CWR22R, 5.59 in the test with LNCaP and 5.34 in the test with PC-3.
Consider `CCOc1ccc(/C=C/C(=O)/C=C/C2=C(C)CCCC2(C)C)cc1OCC`, for which the values for the negative-log IC50 (pIC50) with LNCaP and in the test on PC-3 were 5.09 and < 4.30, respectively.
With `CC1=C(/C=C/C(=O)/C=C/c2c(F)cccc2C(F)(F)F)C(C)(C)CCC1O` (centres undefined), the pIC50 in the test on CWR22R was 5.05; with LNCaP, 5.31; with PC-3 it was 5.06.
Turning to `CC1=CCCC(C)(C)C1/C=C/C(=O)/C=C/c1cccc(C(F)(F)F)c1` (centres undefined), the negative-log IC50 (pIC50) in test [1] is 5.36; in the test with CWR22R it was 5.54; in the test with LNCaP it was 6.00; with PC-3, 5.28; in test [2], 5.36.
On to `CC1=C(/C=C/C(=O)/C=C/c2cccc(C(F)(F)F)c2)C(C)(C)CCC1`, for which the negative-log IC50 (pIC50) was 5.55 in the test with LNCaP and 5.11 in the test with PC-3.
For `CC1=C(/C=C/C(=O)/C=C/c2ccc(O)c([N+](=O)[O-])c2)C(C)(C)CCC1`, the pIC50 in the test with LNCaP was 4.57; in the test on PC-3, < 4.30.
In the case of `COc1ccc(/C=C/C(=O)/C=C/C2=C(C)CCCC2(C)C)cc1OC`, the pIC50 was 5.02 with LNCaP and 4.38 with PC-3.
On to `CC1=CCCC(C)(C)C1/C=C/C(=O)/C=C/c1ccccc1F` (centres undefined), for which the pIC50 is 5.22 in test [1]; 5.03 in the test with CWR22R; 5.80 with LNCaP; 5.32 in the test with PC-3; 5.08 in test [2].
As for `CC1=C(/C=C/C(=O)/C=C/c2ccccc2C(F)(F)F)C(C)(C)CCC1O` (centres undefined), the pIC50 in the test on CWR22R was 5.64; in the test on LNCaP, 5.54; with PC-3 it was 5.43; in test [2] it was 5.54.
As for `CC1=C(/C=C/C(=O)/C=C/c2cc(C(F)(F)F)ccc2C(F)(F)F)C(C)(C)CCC1O` (centres undefined), the negative-log IC50 (pIC50) in the test with LNCaP was 5.49; in the test with PC-3 it was 5.72; in test [2], 5.40.
For the compound `CC1=C(/C=C/C(=O)/C=C/c2ccccc2)C(C)(C)CCC1O` (centres undefined), the pIC50 in test [1] was 5.74; in the test on CWR22R it was 5.10; in the test on LNCaP, 5.24; in the test on PC-3, 4.81; in test [2] it was 4.90.
Consider `COc1ccc(/C=C/C(=O)/C=C/C2=C(C)CCCC2(C)C)cc1O`, for which the values for the negative-log IC50 (pIC50) with LNCaP and with PC-3 were 5.00 and 4.43, respectively.
Regarding `CC1=C(/C=C/C(=O)/C=C/c2cc(C(F)(F)F)cc(C(F)(F)F)c2)C(C)(C)CCC1O` (centres undefined), the pIC50 in the test with CWR22R was 5.66; with LNCaP it was 5.68; in the test with PC-3, 5.15; in test [2], 5.46.
For the compound `CC1=C(/C=C/C(=O)/C=C/c2cccc([N+](=O)[O-])c2)C(C)(C)CCC1`, the pIC50 was 5.57 in the test on LNCaP and 5.00 in the test with PC-3.
For the compound `COc1cc(/C=C/C(=O)/C=C/C2=C(C)CCCC2(C)C)ccc1O`, the negative-log IC50 (pIC50) is 5.02 with LNCaP and 4.67 with PC-3.
On to `CC1=C(/C=C/C(=O)/C=C/c2cccc(C#N)c2)C(C)(C)CCC1O` (centres undefined), for which the pIC50 is 5.66 in the test with CWR22R, 5.74 with LNCaP, 5.14 in the test on PC-3 and 5.72 in test [3].
